Source: ChEMBL document CHEMBL3877306, “Triazole Ureas Act as Diacylglycerol Lipase Inhibitors and Prevent Fasting-Induced Refeeding” (J Med Chem, 2017)
Activity calls are given as the source filed them. The calls are words filed in the database; no cut-off is given here.

Assays:
[1] = target: T1, Diacylglycerol lipase-alpha (Homo sapiens, UniProt Q9Y4D2); test: Inhibition of full length recombinant human DAGLalpha expressed in HEK293T cell membranes using PNP butyrate as substrate by colorimetric assay; set-up: species or system HEK-293T
T1 sequence (Q9Y4D2 whole entry): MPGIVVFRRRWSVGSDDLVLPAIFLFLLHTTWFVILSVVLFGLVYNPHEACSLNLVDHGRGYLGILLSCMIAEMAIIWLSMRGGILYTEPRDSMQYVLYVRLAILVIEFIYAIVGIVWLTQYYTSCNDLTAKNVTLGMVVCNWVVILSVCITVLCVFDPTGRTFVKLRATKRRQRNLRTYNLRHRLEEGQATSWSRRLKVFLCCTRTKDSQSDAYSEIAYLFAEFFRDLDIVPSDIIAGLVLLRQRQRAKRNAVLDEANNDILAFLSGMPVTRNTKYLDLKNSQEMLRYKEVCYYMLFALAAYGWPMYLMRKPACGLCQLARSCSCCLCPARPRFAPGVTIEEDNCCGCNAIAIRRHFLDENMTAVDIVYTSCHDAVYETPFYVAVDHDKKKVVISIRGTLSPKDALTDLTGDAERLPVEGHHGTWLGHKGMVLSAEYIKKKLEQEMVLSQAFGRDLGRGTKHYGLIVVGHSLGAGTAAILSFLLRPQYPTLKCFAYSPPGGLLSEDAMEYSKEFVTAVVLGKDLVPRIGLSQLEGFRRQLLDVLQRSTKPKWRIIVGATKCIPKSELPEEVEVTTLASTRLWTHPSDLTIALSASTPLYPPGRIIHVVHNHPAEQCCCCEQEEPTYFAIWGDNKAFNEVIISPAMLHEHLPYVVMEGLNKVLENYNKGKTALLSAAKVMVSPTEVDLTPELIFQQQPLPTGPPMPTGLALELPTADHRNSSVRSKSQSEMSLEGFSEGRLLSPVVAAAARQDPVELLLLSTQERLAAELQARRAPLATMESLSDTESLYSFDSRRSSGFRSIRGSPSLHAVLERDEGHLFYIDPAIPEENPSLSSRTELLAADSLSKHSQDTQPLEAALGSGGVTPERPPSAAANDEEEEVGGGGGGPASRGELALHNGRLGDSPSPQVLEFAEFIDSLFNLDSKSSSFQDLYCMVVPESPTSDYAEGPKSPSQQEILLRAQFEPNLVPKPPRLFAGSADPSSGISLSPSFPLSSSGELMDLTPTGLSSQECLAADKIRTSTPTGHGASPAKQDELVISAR
Method in brief: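 Membranes from HEK293T cells transiently transfected with human DAGLα (PEI transfection, harvested at 72 h), used at 0.05 µg/µL final protein in 50 mM HEPES pH 7.2. Activity was read colorimetrically from para-nitrophenylbutyrate hydrolysis. n = 4, mean ± SEM.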

[2] = target: T2, Diacylglycerol lipase-beta (Mus musculus, UniProt Q91WC9); test: Inhibition of recombinant mouse DAGLbeta expressed in HEK293T cell membranes using PNP butyrate as substrate by colorimetric assay; set-up: species or system HEK-293T
T2 sequence (Q91WC9 whole entry): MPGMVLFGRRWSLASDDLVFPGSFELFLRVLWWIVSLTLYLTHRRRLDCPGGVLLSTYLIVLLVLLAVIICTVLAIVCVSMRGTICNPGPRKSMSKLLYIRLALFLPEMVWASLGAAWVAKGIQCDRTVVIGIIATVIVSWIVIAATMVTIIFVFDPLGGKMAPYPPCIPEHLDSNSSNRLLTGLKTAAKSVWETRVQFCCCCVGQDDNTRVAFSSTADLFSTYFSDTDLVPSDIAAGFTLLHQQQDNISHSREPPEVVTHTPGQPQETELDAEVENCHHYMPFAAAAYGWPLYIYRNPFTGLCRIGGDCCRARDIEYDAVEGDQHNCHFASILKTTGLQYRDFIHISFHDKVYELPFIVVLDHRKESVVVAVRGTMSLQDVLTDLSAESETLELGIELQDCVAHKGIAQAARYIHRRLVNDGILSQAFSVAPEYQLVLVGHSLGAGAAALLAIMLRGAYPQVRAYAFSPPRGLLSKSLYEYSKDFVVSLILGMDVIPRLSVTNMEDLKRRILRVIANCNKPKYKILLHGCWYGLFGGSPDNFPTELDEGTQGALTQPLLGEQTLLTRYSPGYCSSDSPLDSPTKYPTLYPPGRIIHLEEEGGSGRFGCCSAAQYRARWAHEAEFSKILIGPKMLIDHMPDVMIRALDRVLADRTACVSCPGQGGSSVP
Method in brief: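 Membranes from HEK293T cells transiently transfected with mouse DAGLβ. Activity was read colorimetrically as hydrolysis of para-nitrophenylbutyrate surrogate substrate over a concentration range of inhibitor. n = 4, mean ± SEM.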

[3] = target: T3, Monoacylglycerol lipase ABHD6 (Homo sapiens, UniProt Q9BV23); test: Inhibition of human ABHD6 using 2-AG as natural substrate by fluorescence based assay
T3 sequence (Q9BV23 whole entry): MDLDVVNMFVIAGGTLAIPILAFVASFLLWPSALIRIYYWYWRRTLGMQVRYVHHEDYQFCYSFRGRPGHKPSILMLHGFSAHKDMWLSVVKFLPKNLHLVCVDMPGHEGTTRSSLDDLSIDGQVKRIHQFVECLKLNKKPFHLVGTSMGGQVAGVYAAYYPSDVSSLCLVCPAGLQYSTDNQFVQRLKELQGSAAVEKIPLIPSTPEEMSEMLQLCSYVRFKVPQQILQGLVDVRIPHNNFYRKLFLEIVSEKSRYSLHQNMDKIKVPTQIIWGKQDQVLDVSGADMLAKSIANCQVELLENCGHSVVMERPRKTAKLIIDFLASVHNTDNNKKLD
Method in brief: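 Coupled fluorescence assay: 2-AG hydrolysis detected via glycerol kinase, glycerol-3-phosphate oxidase and HRP (0.2 U/mL each), 0.125 mM ATP and 10 µM Amplifu Red. Conditions: 25 µM 2-AG, 0.5% acetonitrile, 5% DMSO, ABHD6 membrane protein 40 µg/mL final. n = 4.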

[4] = target: T4, Diacylglycerol lipase-beta (Homo sapiens) (UniProt Q8NCG7); test: Inhibition of DH379 probe binding to full length recombinant human DAGLbeta expressed in HEK293T cell membranes at 0.1 to 10000 nM after 30 mins by gel-based competitive activity based protein profiling assay; conditions: HEK-293T
T4 sequence (whole entry): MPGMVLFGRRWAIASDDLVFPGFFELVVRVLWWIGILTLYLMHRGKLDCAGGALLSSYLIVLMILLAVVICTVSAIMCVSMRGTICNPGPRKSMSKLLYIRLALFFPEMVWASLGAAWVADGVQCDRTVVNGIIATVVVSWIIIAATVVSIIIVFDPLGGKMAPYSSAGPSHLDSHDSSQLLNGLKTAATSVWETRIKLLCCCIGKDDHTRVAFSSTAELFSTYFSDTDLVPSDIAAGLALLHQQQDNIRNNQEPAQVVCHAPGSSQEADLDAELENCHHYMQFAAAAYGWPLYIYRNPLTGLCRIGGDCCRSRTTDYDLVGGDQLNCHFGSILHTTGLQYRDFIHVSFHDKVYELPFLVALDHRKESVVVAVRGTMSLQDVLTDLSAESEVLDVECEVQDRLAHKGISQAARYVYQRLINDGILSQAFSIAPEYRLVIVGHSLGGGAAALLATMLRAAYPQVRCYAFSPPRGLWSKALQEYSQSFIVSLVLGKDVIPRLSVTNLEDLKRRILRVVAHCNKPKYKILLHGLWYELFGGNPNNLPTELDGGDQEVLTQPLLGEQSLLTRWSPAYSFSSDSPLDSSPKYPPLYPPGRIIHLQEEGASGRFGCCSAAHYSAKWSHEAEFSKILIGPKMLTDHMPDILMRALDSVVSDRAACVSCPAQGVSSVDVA
Method in brief: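 HEK293T cells transiently transfected with full-length human DAGLβ cDNA (PEI:DNA 3:1), harvested at 72h; membrane fraction diluted to 1 mg/mL protein. Inhibitor-treated membranes were labelled with DAGL-tailored probe DH379 (1 μM, 30 min), then run on fluorescent SDS-PAGE. Band intensity was normalised to vehicle (100%), and IC50 was fitted to log(inhibitor) vs normalised response with variable slope; n = 3.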

[5] = target: T5, Diacylglycerol lipase-alpha (Homo sapiens) (UniProt Q9Y4D2); test: Inhibition of DH379 probe binding to full length recombinant human DAGLalpha expressed in HEK293T cell membranes at 0.1 to 10000 nM after 30 mins by gel-based competitive activity based protein profiling assay; conditions: HEK-293T
T5 sequence (whole entry): T1 sequence (Q9Y4D2 whole entry)
Method in brief: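 Membranes from HEK293T cells transiently transfected with human DAGLα were preincubated with inhibitor, then labelled with DAGL-tailored probe DH379 (1 μM, 30 min). Readout was fluorescent SDS gel. Band intensity was normalized to vehicle (100%) and fitted with a variable-slope dose-response curve. n = 3.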

Mus musculus [6] = test: Inhibition of fasting-induced refeeding in 18 hrs fasted C57Bl/6J mouse at 50 mg/kg, ip administered as single dose 30 mins prior to refeeding measured up to 16 hrs; assay type: functional, organism-based
Mus musculus [7] = test: Ex vivo inhibition of FP-TAMRA probe binding to carboxylesterase in mouse liver at 3 to 50 mg/kg, ip after 4 hrs by gel-based competitive activity based protein profiling assay; assay type: functional, organism-based
Mus musculus [8] = test: Toxicity in 18 hrs fasted C57Bl/6J mouse model of fasting-induced refeeding assessed as hypolocomotion at 50 mg/kg, ip administered as single dose 30 mins prior to refeeding measured after 24 hrs; assay type: organism-based; conditions: in vivo
[9] = target: T6, Diacylglycerol lipase-alpha (Mus musculus, UniProt Q6WQJ1); test: Inhibition of MB064 probe binding to DAGLalpha in mouse brain membrane proteome preincubated for 30 mins followed by MB064 probe addition measured after 20 mins by gel-based competitive activity based protein profiling assay; assay type: cell membranes
T6 sequence (Q6WQJ1 whole entry): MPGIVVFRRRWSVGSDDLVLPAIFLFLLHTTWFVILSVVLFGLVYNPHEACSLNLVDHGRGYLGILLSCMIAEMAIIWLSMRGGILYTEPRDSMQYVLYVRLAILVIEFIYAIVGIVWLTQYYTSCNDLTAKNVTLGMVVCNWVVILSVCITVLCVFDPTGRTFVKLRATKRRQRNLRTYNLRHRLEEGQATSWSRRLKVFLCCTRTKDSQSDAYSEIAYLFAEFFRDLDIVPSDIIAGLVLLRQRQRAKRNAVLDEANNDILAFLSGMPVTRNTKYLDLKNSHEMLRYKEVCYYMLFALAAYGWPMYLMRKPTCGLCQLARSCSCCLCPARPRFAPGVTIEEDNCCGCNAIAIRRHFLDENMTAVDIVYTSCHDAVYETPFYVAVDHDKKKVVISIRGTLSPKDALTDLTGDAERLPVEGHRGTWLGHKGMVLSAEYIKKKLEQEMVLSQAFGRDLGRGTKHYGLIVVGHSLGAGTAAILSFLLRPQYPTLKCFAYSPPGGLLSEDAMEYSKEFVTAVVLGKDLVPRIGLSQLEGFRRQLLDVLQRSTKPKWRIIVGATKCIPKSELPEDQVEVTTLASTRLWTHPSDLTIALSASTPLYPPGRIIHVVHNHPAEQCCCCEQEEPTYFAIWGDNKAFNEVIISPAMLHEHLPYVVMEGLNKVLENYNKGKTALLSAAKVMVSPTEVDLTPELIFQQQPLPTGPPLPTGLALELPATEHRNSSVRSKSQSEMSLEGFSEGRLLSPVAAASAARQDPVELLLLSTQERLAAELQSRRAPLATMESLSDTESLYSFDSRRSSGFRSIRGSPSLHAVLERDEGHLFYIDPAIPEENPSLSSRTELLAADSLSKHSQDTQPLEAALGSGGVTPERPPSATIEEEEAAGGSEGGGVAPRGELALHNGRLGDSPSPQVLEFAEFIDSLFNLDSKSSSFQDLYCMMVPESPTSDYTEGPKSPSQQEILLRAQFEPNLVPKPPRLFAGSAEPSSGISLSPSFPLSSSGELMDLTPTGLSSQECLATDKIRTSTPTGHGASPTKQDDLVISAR
Method in brief: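 Mouse brain membrane proteome (2 mg/mL) preincubated with inhibitor or DMSO vehicle for 30 min at r.t., then labelled with MB064 at 250 nM final for 20 min at r.t. and quenched in Laemmli buffer. Fluorescent bands were quantified against vehicle set to 100%, and IC50 was taken from a variable-slope log(inhibitor) vs normalized response fit. n = 3.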

[10] = target: T1, Diacylglycerol lipase-alpha; test: Inhibition of recombinant human DAGLalpha expressed in HEK293T cell membranes overexpressing MAGL using natural substrate 1-stearoyl-2-arachidonoly-sn-glycerol by fluorescence based assay; set-up: species or system HEK-293T
Method in brief: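 Real-time coupled fluorescence readout of glycerol release from hDAGLα-transfected HEK293T membranes (50 µg/mL final protein) with 100 µM SAG substrate. Added: 5 µg/mL MAGL-overexpressing membranes, 0.0075% (w/v) Triton X-100, 0.2 U/mL each glycerol kinase, glycerol-3-phosphate oxidase and HRP, 0.125 mM ATP, 10 µM Amplifu Red, 5% DMSO. n = 4.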

[11] = target: T1, Diacylglycerol lipase-alpha; test: Inhibition of HT-01 probe binding to recombinant human DAGLalpha expressed in HEK293T cell membrane proteomes preincubated for 30 mins followed by HT-01 probe addition measured after 30 mins by gel-based competitive activity based protein profiling assay; assay type: cell membranes, HEK-293T

| Structure (SMILES) | IC50 [1] | IC50 [2] | IC50 [3] | IC50 [10] | also measured |
| --- | --- | --- | --- | --- | --- |
| O=C(N1CCCCC1Cc1ccccc1)n1cc(C(O)(c2ccccc2)c2ccccc2)nn1 (configuration not stated) | 25.1 nM | 79.4 nM | 39.8 nM |  |  |
| O=C(N1CCCCC1Cc1ccccc1)n1ncc(C(O)(c2ccccc2)c2ccccc2)n1 (configuration not stated) | 2.51 nM | 12.6 nM | 20 nM |  | inhibition [4]: Active; inhibition [5]: Active |
| C/C=C/C=O [CROTONALDEHYDE] |  |  |  |  | inhibition (Mus musculus [6]): Active; inhibition (Mus musculus [7]): Active; Activity (Mus musculus [8]): Toxic |
| C/C=C/[C@@H](O)C#N |  |  |  |  | inhibition (Mus musculus [6]): Active; inhibition (Mus musculus [7]): Active; Activity (Mus musculus [8]): Toxic |
| O=C(N1CCCC[C@H]1Cc1ccccc1)n1cc(-c2ccc(-c3ccccc3)cc2)nn1 | 39.8 nM |  | 631 nM | 794 nM | IC50 [9]: 631 nM |
| CCC1CCCCN1C(=O)n1ncc(C(O)(c2ccccc2)c2ccccc2)n1 (configuration not stated) | 63.1 nM | 12600 nM |  |  |  |
| CCC1CCCCN1C(=O)n1cc(-c2ccc(-c3ccccc3)cc2)nn1 (configuration not stated) | 20 nM | 20000 nM |  |  |  |
| O=C(N1CCCCC1Cc1ccccc1)n1cc(-c2ccc(-c3ccccc3)cc2)nn1 (racemic) | 1.26 to 6.31 nM |  | 39.8 nM | 126 nM | inhibition [4]: Active; inhibition [5]: Active; IC50 [11]: 2300 nM |
| O=C(N1CCCC[C@@H]1Cc1ccccc1)n1cc(-c2ccc(-c3ccccc3)cc2)nn1 | 0.794 nM |  | 2.51 nM | 25.1 nM | IC50 [9]: 7.94 nM |
